Publication PMC11525735 (ACS Omega, 2024)

What was measured:
MDA-MB-231 cells = assay: In vitro fluorescence imaging of Cy5.5-A11; format: cell-based; conditions: 6 h
In short: (§1)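 Cells (5×10^4; kept in DMEM or RPMI-1640 with 10% FBS) were plated in chamber slides and cultured 24 h. They were then exposed to 10 nM Cy5.5-labelled test peptide at 37 °C for 6 h; blocking wells also received 1 μM unlabelled peptide. After three PBS washes, cells were fixed in 4% paraformaldehyde for 20 min and DAPI-stained. Images were taken by laser confocal microscopy.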

H460 cells = assay: In vitro fluorescence imaging of Cy5.5-A11; format: cell-based; conditions: 6 h
In short: as §1

A375 cells = assay: In vitro fluorescence imaging of Cy5.5-A11; format: cell-based; conditions: 6 h
In short: as §1

MDA-MB-231 xenografts = assay: In vivo NIF whole-body imaging of tumor-bearing mice; set-up: species or system BALB/c nu/nu nude mice; conditions: MDA-MB-231 xenograft, 1 nM Cy5.5-A11 i.v.
In short: (§2)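 Five-week-old female nude mice carried right-shoulder subcutaneous xenografts (5×10^6 cells). At 100 mm³, 1 nM Cy5.5-labelled test peptide was given i.v. (n = 3). Whole-body NIR imaging followed at 0.5, 1, 2, 3, 4, 5, 6 and 24 h p.i. with a Cy5.5 filter set, 1 s exposure, f/stop 4 and fixed illumination, in p/s/cm²/sr. Tumour-to-muscle ratio came from ROI mean intensities; mean ± SD.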

H460 xenografts = assay: as above; set-up: species or system BALB/c nu/nu nude mice; conditions: H460 xenograft, 1 nM Cy5.5-A11 i.v.
In short: as §2

A375 xenografts = assay: as above; set-up: species or system BALB/c nu/nu nude mice; conditions: A375 xenograft, 1 nM Cy5.5-A11 i.v.
In short: as §2

[1] = test system: MDA-MB-231 tumor-bearing mice; assay: Ex vivo biodistribution study; format: in vivo, BALB/c nu/nu nude mice; conditions: 4 h p.i.
In short: (§3)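 Five-week-old female nude mice carried subcutaneous right-shoulder xenografts (5×10^6 cells), including xenografts from stable shRNA PD-L1-knockdown lines. At 100 mm³ tumour volume, mice received 1 nM Cy5.5-labelled test peptide i.v., with or without 1 μM unlabelled peptide (n = 3). Mice were killed at 4 h p.i. Tumour, brain, heart, lung, liver, stomach, intestine, spleen, kidney and muscle were imaged ex vivo through a Cy5.5 filter set. Average fluorescence per specimen was taken by ROI; mean ± SD.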

H460 tumor-bearing mice = assay: Ex vivo biodistribution study; format: in vivo, BALB/c nu/nu nude mice; conditions: 4 h p.i.
In short: as §3

A375 tumor-bearing mice = assay: Ex vivo biodistribution study; format: in vivo, BALB/c nu/nu nude mice; conditions: 4 h p.i.
In short: as §3

PD-L1 = conditions: various cancer cells; cited from earlier work
[2] = 0.5-6 h p.i., ROI analysis, n = 3

Cy5.5-EYVQTVKSSKG [Cy5.5-A11]
fluorescent signal of cells, blocking with unlabeled A11 (MDA-MB-231 cells; MDA-MB-231, 10 nM Cy5.5-A11 + 1 μM unlabeled A11, 37 °C, confocal microscopy): successfully blocked
fluorescent signal of cells (MDA-MB-231 cells; MDA-MB-231, 10 nM Cy5.5-A11, 37 °C, laser confocal microscopy, nonblocking): robust fluorescent signal
fluorescent signal in PD-L1 knockdown versus shNC control cells (MDA-MB-231 cells; MDA-MB-231 stable PD-L1 shRNA knockdown and shNC control, 10 nM Cy5.5-A11, 37 °C, confocal microscopy): seen in shNC control cells but not PD-L1 knockdown cancer cells
fluorescent signal of cells, blocking with unlabeled A11 (H460 cells; H460, 10 nM Cy5.5-A11 + 1 μM unlabeled A11, 37 °C, confocal microscopy): successfully blocked
fluorescent signal of cells (H460 cells; H460, 10 nM Cy5.5-A11, 37 °C, laser confocal microscopy, nonblocking): robust fluorescent signal
fluorescent signal in PD-L1 knockdown versus shNC control cells (H460 cells; H460 stable PD-L1 shRNA knockdown and shNC control, 10 nM Cy5.5-A11, 37 °C, confocal microscopy): seen in shNC control cells but not PD-L1 knockdown cancer cells
fluorescent signal of cells, blocking with unlabeled A11 (A375 cells; A375, 10 nM Cy5.5-A11 + 1 μM unlabeled A11, 37 °C, confocal microscopy): successfully blocked
fluorescent signal of cells (A375 cells; A375, 10 nM Cy5.5-A11, 37 °C, laser confocal microscopy, nonblocking): robust fluorescent signal
fluorescent signal in PD-L1 knockdown versus shNC control cells (A375 cells; A375 stable PD-L1 shRNA knockdown and shNC control, 10 nM Cy5.5-A11, 37 °C, confocal microscopy): seen in shNC control cells but not PD-L1 knockdown cancer cells
tumor-to-muscle fluorescence signal ratio (MDA-MB-231 xenografts; [2]): High
tumor-specific fluorescence signal at 24 h p.i. (MDA-MB-231 xenografts; 24 h p.i.): distinctly visible
time of peak tumor-specific fluorescence signal (MDA-MB-231 xenografts; n = 3): 2 h p.i.
tumor-to-muscle fluorescence signal ratio (H460 xenografts; [2]): High
tumor-specific fluorescence signal at 24 h p.i. (H460 xenografts; 24 h p.i.): distinctly visible
time of peak tumor-specific fluorescence signal (H460 xenografts; n = 3): 2 h p.i.
tumor-to-muscle fluorescence signal ratio (A375 xenografts; [2]): High
tumor-specific fluorescence signal at 24 h p.i. (A375 xenografts; 24 h p.i.): distinctly visible
time of peak tumor-specific fluorescence signal (A375 xenografts; n = 3): 2 h p.i.
ex vivo uptake in the xenografts with excessive unlabeled A11 ([1]; MDA-MB-231, blocking group, 1 nM Cy5.5-A11 + 1 μM unlabeled A11 i.v.): obviously reduced
ex vivo uptake of the probe in the xenografts ([1]; MDA-MB-231, nonblocking group, 1 nM Cy5.5-A11 i.v., ex vivo fluorescence, ROI): significant uptake
ex vivo fluorescent signal in xenografts of cancer cells with PD-L1 knockdown ([1]; PD-L1 knockdown MDA-MB-231, 1 nM Cy5.5-A11 i.v.): dramatically decreased
ex vivo uptake in the xenografts with excessive unlabeled A11 (H460 tumor-bearing mice; H460, blocking group, 1 nM Cy5.5-A11 + 1 μM unlabeled A11 i.v.): obviously reduced
ex vivo uptake of the probe in the xenografts (H460 tumor-bearing mice; H460, nonblocking group, 1 nM Cy5.5-A11 i.v., ex vivo fluorescence, ROI): significant uptake
ex vivo fluorescent signal in xenografts of cancer cells with PD-L1 knockdown (H460 tumor-bearing mice; PD-L1 knockdown H460, 1 nM Cy5.5-A11 i.v.): dramatically decreased
ex vivo uptake in the xenografts with excessive unlabeled A11 (A375 tumor-bearing mice; A375, blocking group, 1 nM Cy5.5-A11 + 1 μM unlabeled A11 i.v.): obviously reduced
ex vivo uptake of the probe in the xenografts (A375 tumor-bearing mice; A375, nonblocking group, 1 nM Cy5.5-A11 i.v., ex vivo fluorescence, ROI): significant uptake
organ uptake (biodistribution) (A375 tumor-bearing mice; A375 tumor-bearing mice, three groups (nonblocking, blocking, PD-L1 KD), ex vivo fluorescence, ROI): higher in the liver and kidney than that in other organs
ex vivo fluorescent signal in xenografts of cancer cells with PD-L1 knockdown (A375 tumor-bearing mice; PD-L1 knockdown A375, 1 nM Cy5.5-A11 i.v.): dramatically decreased

EYVQTVKSSKG [A11]
action on PD-L1 (PD-L1): binds and degrades PD-L1
